Test results from ChEMBL document CHEMBL3621183, “Discovery and crystallography of bicyclic arylaminoazines as potent inhibitors of HIV-1 reverse transcriptase” (Bioorg Med Chem Lett, 2015).
In brackets after ≈: the same amount, converted by molar mass.

What was measured:
[1] = tested on: Human immunodeficiency virus 1; assay: Antiviral activity against wild type HIV1 3B infected in human MT2 cells assessed as protection against viral infection by MTT assay; format: functional, organism-based; conditions: Human immunodeficiency virus 1, 3B
Summary of the method: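 HIV-1 IIIB strain tested in MT-2 human T-cells. […] Triplicate samples at each concentration.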

[2] = tested on: Human immunodeficiency virus 1; assay: Antiviral activity against HIV1 3B harboring reverse transcriptase K103N/Y181C double mutant infected in human MT2 cells assessed as protection against viral infection by MTT assay; format: functional, organism-based
Summary of the method: (§1)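 MT-2 human T-cells infected with the HIV-1 IIIB strain carrying the listed RT mutation. […] Triplicate samples at each concentration. Compounds were >95% pure by HPLC.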

MT2 = assay: Cytotoxicity against human MT2 cells assessed as growth inhibition by MTT assay; format: cell-based
[3] = tested on: Human immunodeficiency virus 1; assay: Antiviral activity against HIV1 3B harboring reverse transcriptase Y181C mutant infected in human MT2 cells assessed as protection against viral infection by MTT assay; format: functional, organism-based; summary of the method: as §1
[4] = Aqueous solubility of the compound in Britton-Robinson buffer at pH 6.5 at 25 degC by shake flask method; format: physicochemical
Summary of the method: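 Shake-flask method. Supernatant collected through a 0.2 μm syringe filter and quantified by UV-vis spectrophotometry.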

[5] = Human immunodeficiency virus 1, 3B, MT2, read-out: EC50

`N#Cc1ccc(Nc2nccc(Nc3c(F)cc4cc(C#N)ccc4c3F)n2)cc1` showed an EC50 [1] of 1.8 nM, an EC50 [2, 5] of 50 nM and a CC50 (MT2) of 4800 nM. It also gave an EC50 [3, 5] of 6 nM.
Work on `Cc1cn2cc(C#N)cc2cc1Nc1ccnc(Nc2ccc(C#N)cc2)n1` yielded an EC50 [1] of 30 nM, an EC50 [2, 5] of 6200 nM and a CC50 (MT2) of 72000 nM. It also gave an EC50 [3, 5] of 510 nM.
For `N#Cc1ccc(Nc2nccc(Nc3ccc4cc(C#N)ccc4c3F)n2)cc1`, the EC50 [1] was 6 nM, the EC50 [2, 5] was 790 nM and the CC50 (MT2) was 45000 nM. For the same compound, the EC50 [3, 5] was 70 nM.
In the case of `Cc1cn2cc(C#N)cc2c(C)c1Nc1nc(Cl)nc(Nc2ccc(C#N)cc2)n1`, the EC50 [1] is reported as 14000 nM, the EC50 ([2]; mt2) is reported as “Not Active” and the CC50 (MT2) is reported as 38000 nM. The EC50 ([3]; mt2) was “Not Active”.
With `N#Cc1ccc(Nc2nccc(Nc3c(F)cn4cc(C#N)cc4c3F)n2)cc1` the EC50 [1] was 1.4 nM, the EC50 ([2]; mt2) was “Not Active” and the CC50 (MT2) was 1000 nM. For the same compound, the EC50 [3, 5] was 98 nM.
Work on `Cc1cc2cc(C#N)ccc2c(C)c1Nc1nc(Cl)nc(Nc2ccc(C#N)cc2)n1` yielded an EC50 [1] of 2.3 nM, an EC50 [2, 5] of 67 nM and a CC50 (MT2) of 7500 nM. The EC50 [3, 5] was 41 nM.
In the case of `Cc1c(Nc2ccnc(Nc3ccc(C#N)cc3)n2)ccn2cc(C#N)cc12`, the EC50 [1] is reported as 1.4 nM, the EC50 [2, 5] is reported as 170 nM and the CC50 (MT2) is reported as > 100000 nM. The EC50 [3, 5] was 26 nM.
Compound `N#Cc1ccc(Nc2nc(Nc3ccc4cc(C#N)ccc4c3)nc(OCCCN3CCOCC3)n2)cc1` has an EC50 [1] of 120 nM, an EC50 [2, 5] of 150 nM and a CC50 (MT2) of 1200 nM. The EC50 ([3]; mt2) was “Not Active”.
In the case of `Cc1c(Nc2ccnc(Nc3ccc(C#N)cc3)n2)ccc2cc(C#N)ccc12`, the EC50 [1] is reported as 7 nM, the EC50 [2, 5] is reported as 130 nM and the CC50 (MT2) is reported as > 100000 nM. The EC50 [3, 5] was 8.5 nM.
In the case of `Cc1cc2cc(C#N)ccc2c(C)c1Nc1ncnc(Nc2ccc(C#N)cc2)n1`, the solubility thermodynamic [4] is reported as 28.7 µg/mL (≈ 73.3 µM), the EC50 [1] is reported as 1.1 nM and the EC50 [2, 5] is reported as 7 nM. The CC50 (MT2) was 9500 nM and the EC50 [3, 5] was 1.3 nM.
In the case of `Cc1c(Nc2nc(Nc3ccc(C#N)cc3)nc(OCCCN3CCOCC3)n2)ccc2cc(C#N)ccc12`, the EC50 [1] is reported as 21 nM, the EC50 [2, 5] is reported as 98 nM and the CC50 (MT2) is reported as 5900 nM. For the same compound, the EC50 [3, 5] was 58 nM.
In the case of `N#Cc1ccc(Nc2ncnc(Nc3c(F)cc4cc(C#N)ccc4c3F)n2)cc1`, the EC50 [1] is reported as 1.2 nM, the EC50 [2, 5] is reported as 65 nM and the CC50 (MT2) is reported as > 100000 nM. The EC50 [3, 5] was 7 nM.
Work on `Cc1cn2cc(C#N)cc2c(C)c1Nc1ccnc(Nc2ccc(C#N)cc2)n1` yielded a solubility thermodynamic [4] of 8.2 µg/mL (≈ 21.6 µM), an EC50 [1] of 1 nM and an EC50 [2, 5] of 39 nM. For the same compound, the CC50 (MT2) was 10100 nM and the EC50 [3, 5] was 0.57 nM.
`N#Cc1ccc(Nc2ncnc(Nc3c(F)cn4cc(C#N)cc4c3F)n2)cc1` showed an EC50 [1] of 2.7 nM, an EC50 [2, 5] of 2200 nM and a CC50 (MT2) of 20000 nM. The EC50 [3, 5] was 230 nM.
In the case of `N#Cc1ccc(Nc2nccc(Nc3cc4cc(C#N)cn4cc3F)n2)cc1`, the EC50 [1] is reported as 200 nM, the EC50 [2, 5] is reported as 4600 nM and the CC50 (MT2) is reported as 76000 nM. For the same compound, the EC50 [3, 5] was 1600 nM.
Compound `Cc1cc2cc(C#N)ccc2c(C)c1Nc1nc(Nc2ccc(C#N)cc2)nc(OCCCN2CCOCC2)n1` has an EC50 [1] of 17 nM, an EC50 [2, 5] of 16 nM and a CC50 (MT2) of 17000 nM. The EC50 [3, 5] was 36 nM.
In the case of `Cc1cc2cc(C#N)ccc2c(C)c1Nc1ccnc(Nc2ccc(C#N)cc2)n1`, the solubility thermodynamic [4] is reported as 12.2 µg/mL (≈ 31.2 µM), the EC50 [1] is reported as 2.9 nM and the EC50 [2, 5] is reported as 6.9 nM. The CC50 (MT2) was 7800 nM and the EC50 [3, 5] was 2.2 nM.
In the case of `N#Cc1ccc(Nc2nc(Nc3ccc4cc(C#N)ccc4c3F)nc(OCCCN3CCOCC3)n2)cc1`, the EC50 [1] is reported as 36 nM, the EC50 [2, 5] is reported as 180 nM and the CC50 (MT2) is reported as 3800 nM. It also gave an EC50 [3, 5] of 160 nM.
With `Cc1c(Nc2nc(Nc3ccc(C#N)cc3)nc(OCCCN3CCOCC3)n2)ccn2cc(C#N)cc12` the EC50 [1] was 1900 nM, the EC50 ([2]; mt2) was “Not Active” and the CC50 (MT2) was 10000 nM. The EC50 ([3]; mt2) was “Not Active”.
With `Cc1cn2cc(C#N)cc2c(C)c1Nc1ncnc(Nc2ccc(C#N)cc2)n1` the solubility thermodynamic [4] was 33.1 µg/mL (≈ 87 µM), the EC50 [1] was 0.52 nM and the EC50 [2, 5] was 32 nM. For the same compound, the CC50 (MT2) was 16000 nM and the EC50 [3, 5] was 7.1 nM.
For `N#Cc1ccc(Nc2nccc(Nc3ccn4cc(C#N)cc4c3)n2)cc1`, the EC50 [1] was 200 nM, the EC50 ([2]; mt2) was “Not Active” and the CC50 (MT2) was > 100000 nM. For the same compound, the EC50 ([3]; mt2) was “Not Active”.
With `N#Cc1ccc(Nc2nccc(Nc3ccc4cc(C#N)ccc4c3)n2)cc1` the EC50 [1] was 24 nM, the EC50 [2, 5] was 520 nM and the CC50 (MT2) was > 100000 nM. The EC50 [3, 5] was 170 nM.
